{"source": "ChEMBL document CHEMBL1125520", "about": "“Improved brain delivery of AZT using a glycosyl phosphotriester prodrug” (1992)", "key": {"Mus musculus [1]": {"species_on_record": "Mus musculus", "experiment": "In Vitro detection by Gray and Whittaker method for % of internalization by comparing with external nucleoside of 2000 nM/g", "type": "functional", "how_it_was_run": "(§1)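 Crude synaptosomes from three mouse brains were prepared by Gray–Whittaker homogenization in 10% sucrose buffered with 5 mM Tris-HCl, pH 7.4. The 7000g pellet was resuspended and incubated with each nucleoside at 3 mM for 15 min at 37 °C, stopped by cold 10-fold dilution and washed twice. Internal nucleoside was extracted in acetonitrile–water (3:1) and measured by HPLC.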"}, "Mus musculus [2]": {"tested_on": "Mus musculus", "experiment": "In Vivo detection of total AZT in Mice plasma after oral administration of 20 mg/kg after 2 hr", "type": "functional, organism-based", "parameters": "dose 20 mg/kg", "how_it_was_run": "(§2)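 Male Swiss mice (18–20 g, six weeks old) given the test substance or vehicle ([…]) by gavage as a 3 mM solution (1.5 µmol/mouse). Aortic blood was collected into heparinized tubes at 0.5–48 h and centrifuged at 13000g for 10 min. Plasma was stored at -22 °C and analysed by HPLC. Three mice were used per time point, in triplicate. Values were not corrected for recovery.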"}, "Mus musculus [3]": {"tested_on": "Mus musculus", "experiment": "In Vivo detection in Mice plasma after oral administration of 20 mg/kg detected in the form of AZT 5`-P after 24 hr", "type": "functional, organism-based", "parameters": "dose 20 mg/kg"}, "Mus musculus [4]": {"tested_on": "Mus musculus", "experiment": "In Vivo detection in Mice plasma after oral administration of 20 mg/kg detected in the form of AZT after 2 hr", "type": "functional, organism-based", "parameters": "dose 20 mg/kg"}, "Mus musculus [5]": {"tested_on": "Mus musculus", "experiment": "In Vivo detection of total AZT in Mice plasma after oral administration of 20 mg/kg after 4 hr", "type": "functional, organism-based", "parameters": "dose 20 mg/kg", "how_it_was_run": "as §2"}, "Mus musculus [6]": {"tested_on": "Mus musculus", "experiment": "In Vivo detection of total AZT in Mice plasma after oral administration of 20 mg/kg after 0.5 hr", "type": "functional, organism-based", "parameters": "dose 20 mg/kg", "how_it_was_run": "as §2"}, "Mus musculus [7]": {"tested_on": "Mus musculus", "experiment": "In Vivo detection in Mice plasma after oral administration of 20 mg/kg detected in the form of AZT after 0.5 hr", "type": "functional, organism-based", "parameters": "dose 20 mg/kg"}, "Mus musculus [8]": {"tested_on": "Mus musculus", "experiment": "In Vivo detection in Mice plasma after oral administration of 20 mg/kg detected in the form of AZT after 8 hr", "type": "functional, organism-based", "parameters": "dose 20 mg/kg"}, "Mus musculus [9]": {"tested_on": "Mus musculus", "experiment": "In Vivo detection in Mice plasma after oral administration of 20 mg/kg detected in the form of AZT 5`-P after 8 hr", "type": "functional, organism-based", "parameters": "dose 20 mg/kg"}, "Mus musculus [10]": {"tested_on": "Mus musculus", "experiment": "In Vivo detection of total AZT in Mice plasma after oral administration of 20 mg/kg after 48 hr", "type": "functional, organism-based", "parameters": "dose 20 mg/kg", "how_it_was_run": "as §2"}, "Mus musculus [11]": {"tested_on": "Mus musculus", "experiment": "In Vivo detection in Mice plasma after oral administration of 20 mg/kg detected in the form of AZT after 4 hr", "type": "functional, organism-based", "parameters": "dose 20 mg/kg"}, "Mus musculus [12]": {"tested_on": "Mus musculus", "experiment": "In Vivo detection in Mice plasma after oral administration of 20 mg/kg detected in the form of AZT after 24 hr", "type": "functional, organism-based", "parameters": "dose 20 mg/kg"}, "Mus musculus [13]": {"tested_on": "Mus musculus", "experiment": "In Vivo detection in Mice plasma after oral administration of 20 mg/kg detected in the form of AZT 5`-P after 4 hr", "type": "functional, organism-based", "parameters": "dose 20 mg/kg"}, "Mus musculus [14]": {"tested_on": "Mus musculus", "experiment": "In Vivo detection of total AZT in Mice plasma after oral administration of 20 mg/kg after 1 hr", "type": "functional, organism-based", "parameters": "dose 20 mg/kg", "how_it_was_run": "as §2"}, "Mus musculus [15]": {"tested_on": "Mus musculus", "experiment": "In Vivo detection in Mice plasma after oral administration of 20 mg/kg detected in the form of AZT after 1 hr", "type": "functional, organism-based", "parameters": "dose 20 mg/kg"}, "Mus musculus [16]": {"tested_on": "Mus musculus", "experiment": "In Vivo detection in Mice plasma after oral administration of 20 mg/kg detected in the form of AZT 5`-P after 2 hr", "type": "functional, organism-based", "parameters": "dose 20 mg/kg"}, "Mus musculus [17]": {"tested_on": "Mus musculus", "experiment": "In Vivo detection of total AZT in Mice plasma after oral administration of 20 mg/kg after 8 hr", "type": "functional, organism-based", "parameters": "dose 20 mg/kg", "how_it_was_run": "as §2"}, "Mus musculus [18]": {"tested_on": "Mus musculus", "experiment": "In Vivo detection in Mice plasma after oral administration of 20 mg/kg detected in the form of AZT 5`-P after 48 hr", "type": "functional, organism-based", "parameters": "dose 20 mg/kg"}, "Mus musculus [19]": {"tested_on": "Mus musculus", "experiment": "In Vivo detection in Mice plasma after oral administration of 20 mg/kg detected in the form of AZT 5`-P after 1 hr", "type": "functional, organism-based", "parameters": "dose 20 mg/kg"}, "Mus musculus [20]": {"tested_on": "Mus musculus", "experiment": "In Vivo detection in Mice plasma after oral administration of 20 mg/kg detected in the form of AZT after 48 hr", "type": "functional, organism-based", "parameters": "dose 20 mg/kg"}, "Mus musculus [21]": {"tested_on": "Mus musculus", "experiment": "In Vivo detection of total AZT in Mice plasma after oral administration of 20 mg/kg after 24 hr", "type": "functional, organism-based", "parameters": "dose 20 mg/kg", "how_it_was_run": "as §2"}, "Mus musculus [22]": {"tested_on": "Mus musculus", "experiment": "In Vivo detection in Mice plasma after oral administration of 20 mg/kg detected in the form of AZT 5`-P after 0.5 hr", "type": "functional, organism-based", "parameters": "dose 20 mg/kg"}, "Mus musculus [23]": {"species_on_record": "Mus musculus", "experiment": "Concentration of external nucleoside in mouse brain", "type": "functional", "how_it_was_run": "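Male Swiss mice (6 weeks, 18–20 g) dosed by oral gavage in saline vehicle at 20 mg/kg AZT or molar equivalent (3 mM, 1.5 µmol/mouse). Brains taken 0.5–48 h post-dose, homogenized in acetonitrile–water 3:1, centrifuged, lyophilized and filtered. Analysed by column-switching C18 HPLC with diode-array detection against spiked standards and vehicle controls. Three mice per time point, triplicates; not recovery-corrected.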"}, "Mus musculus [24]": {"species_on_record": "Mus musculus", "experiment": "In Vitro detection by Gray and Whittaker method for the total internal nucleoside", "type": "functional", "how_it_was_run": "as §1"}}}
{"smiles": "Cc1cn([C@H]2C[C@H](N=[N+]=[N-])[C@@H](CO)O2)c(=O)[nH]c1=O", "note": "[ZIDOVUDINE]", "values": [{"measurement": "Internalisation", "setting": "Mus musculus [1]", "result": 0.03, "unit": "%"}, {"measurement": "Plasma content", "setting": "Mus musculus [2]", "result": 19.1, "unit": "nM ml-1"}, {"measurement": "Plasma content", "setting": "Mus musculus [3]", "result": 0, "unit": "nM ml-1"}, {"measurement": "Plasma content", "setting": "Mus musculus [4]", "result": 6, "unit": "nM ml-1"}, {"measurement": "Plasma content", "setting": "Mus musculus [5]", "result": 4.4, "unit": "nM ml-1"}, {"measurement": "Plasma content", "setting": "Mus musculus [6]", "result": 48.3, "unit": "nM ml-1"}, {"measurement": "Plasma content", "setting": "Mus musculus [7]", "result": 26.6, "unit": "nM ml-1"}, {"measurement": "Plasma content", "setting": "Mus musculus [8]", "result": 0, "unit": "nM ml-1"}, {"measurement": "Plasma content", "setting": "Mus musculus [9]", "result": 0, "unit": "nM ml-1"}, {"measurement": "Plasma content", "setting": "Mus musculus [10]", "result": 0, "unit": "nM ml-1"}, {"measurement": "Plasma content", "setting": "Mus musculus [11]", "result": 4.4, "unit": "nM ml-1"}, {"measurement": "Plasma content", "setting": "Mus musculus [12]", "result": 0, "unit": "nM ml-1"}, {"measurement": "Plasma content", "setting": "Mus musculus [13]", "result": 0, "unit": "nM ml-1"}, {"measurement": "Plasma content", "setting": "Mus musculus [14]", "result": 43.2, "unit": "nM ml-1"}, {"measurement": "Plasma content", "setting": "Mus musculus [15]", "result": 15.7, "unit": "nM ml-1"}, {"measurement": "Plasma content", "setting": "Mus musculus [16]", "result": 13.1, "unit": "nM ml-1"}, {"measurement": "Plasma content", "setting": "Mus musculus [17]", "result": 0, "unit": "nM ml-1"}, {"measurement": "Plasma content", "setting": "Mus musculus [18]", "result": 0, "unit": "nM ml-1"}, {"measurement": "Plasma content", "setting": "Mus musculus [19]", "result": 27.5, "unit": "nM ml-1"}, {"measurement": "Plasma content", "setting": "Mus musculus [20]", "result": 0, "unit": "nM ml-1"}, {"measurement": "Plasma content", "setting": "Mus musculus [21]", "result": 0, "unit": "nM ml-1"}, {"measurement": "Plasma content", "setting": "Mus musculus [22]", "result": 21.7, "unit": "nM ml-1"}]}
{"smiles": "Cc1cn([C@H]2C[C@H](N=[N+]=[N-])[C@@H](COP(=O)(O)O)O2)c(=O)[nH]c1=O", "note": "[AZIDOTHYMIDINE MONOPHOSPHATE]", "values": [{"measurement": "Internalisation", "setting": "Mus musculus [1]", "result": 0.06, "unit": "%"}, {"measurement": "External nucleoside", "setting": "Mus musculus [23]", "result": 2000, "unit": "nM/g"}, {"measurement": "Brain content", "setting": "Mus musculus [24]", "result": 1.1, "unit": "nM/g"}]}
